Sampled rows, rich in hits. Any-hit rate of the full collection: about 3%.
CaV13 FRET inh: Primary screen for inhibitors of IQ motif and Ca2+-dependent inactivation inhibitor domain binding in CACNA1D, Förster resonance energy transfer in living cells, … | HEK cells, CFP/YFP FRET ICDI-IQ, plate reader, 10 min; percent FRET-ratio fall versus neutral wells | inhibition, % at 12.3 µM | 0.098% of 340,000 active;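 active = mean replicate inhibition of at least 30% and at least 1% of replicates passing that level; inconclusive = only one of the two criteria is met; inactive = neither criterion is met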;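 also: 0% = median of the neutral control wells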
T cruzi inh: inhibitors of intracellular T. cruzi growth, primary screen, luminescence, NIH3T3 host cells. 1.4% of 300,000 active. T. cruzi beta-gal in NIH3T3, 90 h. inhibition, % (test concentration not listed). AID 1885, 2009;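 active = mean inhibition across valid replicates above about 55%, limit read from the data; inconclusive = mean below that limit but half or more replicates reach it; inactive = mean below it, under half of replicates reach it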;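 also: signal also drops with host cell toxicity which is not excluded here; 0% = plate median of DMSO wells and 100% = zero luminescence signal; higher percent means less beta-gal luminescence so fewer parasites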
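compound dosing = single 50 nL compound addition per well in DMSO | material = NIH/3T3 host cells with β-galactosidase reporter T. cruzi | input = 5,000 host fibroblasts per well | timing = ≥90 h infection period, 3 h prior cell attachment | read-out basis = percent inhibition of parasite-derived β-gal signal | detection = GalScreen β-gal luminescence, detergent lysis, 60 min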
HSF1 activator: HSF-1 activators, primary screen, NIH3T3-HGL cells, MG132 stress, luminescence, single point. NIH3T3-HGL HSF-1 luciferase reporter, 8 h; 100% = twice DMSO control signal. activation, % at 9 µM. 1.7% of 300,000 active;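 active = mean replicate activation of at least 50% with a set share of replicates each reaching 50%; inconclusive = only one of those two conditions met; inactive = mean below 50% and too few replicates reaching it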;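 also: 0% = median of the neutral control wells and 100% = twice that signal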
PvdQ inh: P. aeruginosa PvdQ acylase inhibitors, primary screen, biochemical, fluorescence, plate reader and imaging, single point. purified PvdQ acylase. inhibition, % at 10 µM. 0.063% of 340,000 active. AID 488965, 2010; in the data active = inhibition above about 30%, passing the limit was not always enough; inconclusive = no clear call, values can overlap the other calls;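 also: 0% = vehicle neutral wells and 100% = reference inhibitor wells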
PfHsp90 yeast 2: growth inhibition of PfHsp90-expressing yeast, primary screen, antimalarial PfHsp90 inhibitor project, S. cerevisiae, BacTiter-Glo luminescence, single point, set 2 | BacTiter-Glo ATP, 48 h; yeast lacking PDR1 and PDR3 efflux regulators | inhibition, % at 9.4 µM | 0.32% of 310,000 active;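 active = every replicate shows inhibition above about 80%, whatever the replicate mean, limit read from the data; inconclusive = mean inhibition reaches the set limit but some replicate falls short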;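 also: 0% = DMSO neutral controls and 100% = 20 µM radicicol positive controls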
Glyco luc inh: increase of ERlucT glycosylation luciferase signal, primary screen, N-linked glycosylation inhibitor project, D54 ERlucT cells, luminescence, set 2; 0.23% of 360,000 active; reporter increase, % at 12.5 µM; D54 ERlucT glycosylation luciferase reporter, 24 h; percent of 100 nM tunicamycin response;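 active = mean luciferase reporter signal, scaled so untreated is 0 and the glycosylation-blocking control 100, at or above a set limit in every replicate; inconclusive = mean reaches the limit but not every replicate does; inactive = mean below the limit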;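 also: luciferase carries N-glycosylation sites so blocking glycosylation raises the light; 0% = median of neutral control wells and 100% = median of 100 nM tunicamycin wells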
Numbers without * were called inactive; ? = inconclusive; / = no result shown; + = active, no number.

SMILES | CaV13 FRET inh | T cruzi inh | HSF1 activator | PvdQ inh | PfHsp90 yeast 2 | Glyco luc inh
COc1cc(OC)c(NC(=O)CCNC(=O)Cn2cnc3ccccc3c2=O)cc1Cl | / | -7 | 51* | 4 | 8 | 4
COc1ccccc1CNS(=O)(=O)c1ccc(F)cc1Br | -6 | / | / | / | / | /
CC(C)(C)NC(=O)CSc1nc2ccc(Nc3nc(N4CCOCC4)nc(N4CCOCC4)n3)cc2s1 | -8 | 58* | -6 | -10 | 32 | -5
N#C/C(=C/c1ccc(-c2cc(C(=O)O)cc(C(=O)O)c2)o1)c1nc2ccccc2s1 | / | 5 | 21 | / | / | /
CCCCCCCCN1C(=O)[C@@H](CC(=O)NCC2CCCCC2)C[C@@]2(C(=O)OC)C1=C[C@H](C1CCCC1)O[C@@H]2C | -10 | / | / | / | / | /
CC1=Nc2cc(C(=O)N3CCCC3)ccc2Sc2c(C)ccc(C)c21 | -8 | 15 | ? | -14 | -2 | -11
Cc1cccc(COC(=O)CCCNC(=O)c2ccc(Cl)cc2)c1 | -2 | / | / | 0 | 93* | 1
CCN=C1NC(c2cccc(Cl)c2)C(C(=O)OC)=C(C)N1Cc1ccccc1C(F)(F)F (stereo not given) | -5 | / | / | / | / | /
CCOc1ccc(CN(C)CC(O)COC(c2ccc(OC)cc2)c2ccc(OC)cc2)cc1 (stereo not given) | -2 | 43 | 57* | 7 | 16 | -5
Cc1ccnc(NC(=O)Nc2ccc3c(c2)N(C)C(=O)CS3)c1 | -4 | 4 | 69* | -2 | 15 | ?
Cc1ccc(Nc2cc(C)nc(-c3ccccc3O)n2)cc1 | -5 | 30 | 32 | 3 | / | -8
O=C(NCCc1ccccc1Cl)[C@@H]1CCCN1C(=O)[C@@H](NS(=O)(=O)c1ccc(F)cc1F)c1ccccc1 | -3 | / | / | / | / | /
O=S(=O)(c1ccccc1)N1CC2CC(Br)C(Br)CC21 (stereo not given) | -6 | / | / | / | / | 0
Cc1ccccc1OCC(O)Cn1c(=N)n(Cc2ccccc2)c2ccccc21 (stereo not given) | -3 | 55* | -2 | -8 | -17 | -7
CCOc1ccc(NC(=O)C(C)Oc2ccccc2C(=O)Nc2ccc(C)c(Cl)c2)cc1 (stereo not given) | -4 | 72* | 12 | 0 | -13 | -9
CC1(C)C2CCC(C2)C1(C)N=C1OC(CCl)CS1 (stereo not given) | -4 | 2 | 11 | -6 | -14 | 12
CCCCn1nc(C(=O)N(C)C2CCCCC2)c2ccccc2c1=O | -6 | / | / | -1 | 7 | -1
OCCNc1c2ccccc2nc2ccccc12 | 51* | 59* | 13 | -8 | -26 | 66*
O=C1S/C(=C\c2ccc(N3CCOCC3)o2)C(=O)N1Cc1c(F)cccc1Cl | -8 | 40 | 251* | -14 | 97* | 3
O=C(N/N=C(\Cc1ncc[nH]1)c1ccccc1)c1ccccc1 | -1 | 74* | 30 | / | / | /
Cc1ccc(C)c(NC(=O)CSc2n[nH]c(-c3ccccn3)n2)c1 | -4 | -22 | 8 | -13 | 7 | 4
Cc1ccc(CSc2nnc(CS(=O)Cc3ccc(Cl)cc3Cl)n2C)cc1 (stereo not given) | -7 | 20 | -3 | -16 | -9 | 0
CCC(=O)c1ccccc1OCCN1CCN(Cc2ccccc2)CC1 | -18 | 22 | 3 | -14 | -23 | -5
Clc1ccc(-c2nc(/C=N/N3CCOCC3)c3ccccn23)cc1 | / | 6 | 53* | -4 | / | 1
Nc1ccc(Sc2ccc([N+](=O)[O-])cc2)cc1 | 2 | -1 | 5 | -10 | 14 | -4
SMILES | CaV13 FRET inh | T cruzi inh | HSF1 activator | PvdQ inh | PfHsp90 yeast 2 | Glyco luc inh
COc1ccccc1NC(=O)C(=O)N/N=C(\C)CC(=O)Nc1ccccn1 | -4 | -7 | 6 | -5 | 2 | -2
COc1ccc(C(C(=O)NC2CCCCC2)N(C(=O)CCl)c2ccc(Cl)cc2)cc1 (stereo not given) | / | 56* | -83 | -15 | 19 | 7
O=[N+]([O-])c1ccc2nc(-c3ccncc3)[nH]c2c1 | -5 | -11 | 5 | -6 | 1 | 4
Cc1ccc(Nc2nc(N)nc(CN3CCc4ccccc4C3)n2)cc1 | -4 | -13 | 3 | -7 | -2 | 5
COc1cc(C2NC(=S)NC3=C2CCc2ccccc23)cc(OC)c1OC (stereo not given) | -4 | -3 | -4 | -10 | 5 | 1
COc1ccc(C(c2c(O)ccc3ccccc23)N2CCOCC2)c(OC)c1 (stereo not given) | -3 | 48 | 106* | -2 | 3 | 0
O=C(CC1CC2CCC1C2)Nc1nc(-c2ccccn2)cs1 (stereo not given) | -2 | 62* | 13 | -11 | -33 | 0
CCC(=O)CN(Cc1cc(OC)ccc1OC)S(=O)(=O)c1ccccc1Br | -8 | / | / | -2 | -34 | 0
Cc1ccccc1-c1noc(-c2ccc(O)cc2)n1 | -7 | -18 | 53* | 1 | 56 | -5
Cc1cc(Oc2nc3ccccn3c(=O)c2/C=C(\C#N)C(=O)NC2CCS(=O)(=O)C2)ccc1Cl (stereo not given) | -5 | -11 | 60* | 3 | -10 | 10
Oc1c(Br)cc(Br)cc1C=Nc1cccnc1 | -6 | 14 | -3 | -4 | 101* | 1
Cc1oc(-c2ccoc2)nc1CN(CC1CCC(=O)N1)C(C)C (stereo not given) | -1 | -21 | 72* | 0 | -21 | 3
CCCNC(=O)N1C[C@H](O)COC[C@H]2O[C@@H](CC(=O)N[C@@H]3CCN(Cc4ccccc4)C3)CC[C@@H]21 | -7 | / | / | / | / | /
O=C(NCc1ccccc1)[C@H]1CCCN1C(=O)[C@H]1CCCN1C(=O)c1ccc(F)cc1 | -8 | / | / | / | / | /
O=C(N[C@@H](Cc1cccnc1)C(=O)N1CCC[C@H]1C(=O)NC1CCCC1)C1CCCC1 | -2 | / | / | / | / | /
O=S(=O)(c1ccc(F)cc1)c1nc(-c2ccccc2F)oc1N1CCCCC1 | -8 | 71* | -8 | -10 | -16 | 1
COc1ccc(C(=O)N/N=C/c2cc(Br)ccc2O)cc1OC | -7 | 56* | 3 | -20 | -9 | -6
CCN(CC)CCCNc1cc(C)c(C#N)c2nc3ccccc3n12 | -12 | / | / | / | / | 43*
CC(=O)Nc1cccc(-c2nc3ccccc3n2C(C)C(=O)NC(C)(C)C)c1 (stereo not given) | -5 | / | / | / | / | /
O=C(C=Cc1ccccc1O)c1ccccc1O | -6 | / | / | 3 | ? | 33*
O=C(Nc1cccc(S(=O)(=O)N2CCOCC2)c1)c1cn(-c2ccccc2)nc1-c1ccc(F)cc1 | -3 | 57* | 7 | 23 | 5 | 9

Compound activity as filed in PubChem BioAssay.
